Active and inactive are the calls of the source.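 Rule for the calls, unless noted: active = viability loss from added drug above about 55%, and viability with drug at most 40%, in both replicates (limit read from the data, passing the limit was not always enough); inconclusive = both conditions met in only one replicate; inactive = neither replicate meets both conditions.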
Assays:
[1] = reducers of endogenous Her2 protein level, primary screen, SKBR3 breast tumor cells, AlphaScreen, ATP viability (AID 461;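 active = Her2 level under about 52% in both replicate screens, with viability over 70% of control, limit read from the data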;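 for Her2 level: lower value means less Her2 protein in the cells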;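 for viability: percent of carrier control wells set as 100% viability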); conditions: 18-24 h, measured here: SKBR3 viability, ATP luminescence, at 10 µM
[2] = target: Receptor tyrosine-protein kinase erbB-2 (Homo sapiens) (UniProt P04626); test: as above; conditions: 18-24 h, at 10 µM, stronger effect = lower value
[3] = SK-BR-3 cell growth inhibitors, pilot screen, 24 h, human (AID 572;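 active = viability at or below 10% of carrier control in both of two separate runs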;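 note: compound exposure lasted between 18 and 24 h rather than exactly 24 h; 100% = carrier-treated control wells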); conditions: SK-BR-3 viability, CellTiter-Glo luminescence, at 10 µM, stronger effect = lower value
[4] = HUVEC growth inhibition – cell-based, human, primary screen (AID 575;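 active = viability at or below 30% in both replicate assays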;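 note: 100% = median of untreated cell wells with 0.1% DMSO on each plate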); conditions: HUVEC proliferation, CellTiter-Glo luminescence, 72 h; at 10 µM; stronger effect = lower value
Outline: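 Test system: HUVEC primary cells. Quantity: 1250 endothelial cells in each well. Dosing: single-point 10 µM, DMSO 0.1% final. Incubation: 72 h treatment at 37 °C. Measured by: CTG luminescence. Control set: DMSO cell controls and MePR drug controls. Plate: collagen-coated 384-well format.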

[5] = growth inhibitors of H69AR lung tumor, primary screen, human, duplicate replicates (AID 580;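 active = viability at or under a set limit in both replicates, limit being median viability minus 3 SD, cut at about 48% in these data, passing the limit was not always enough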;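 note: 100% = mean luminescence of untreated wells and 0% = no signal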); conditions: H69AR lung tumor cells viability, ATP luminescence, 72 h; at 10 µM; stronger effect = lower value
[6] = reversal of MRP1-mediated doxorubicin resistance, pilot screen, H69AR cells, doxorubicin co-treatment (AID 601); conditions: CellTiter-Glo, 72 h, at 10 µM; for differential viability (reversal): stronger effect = higher value
[7] = 384-well plate pilot, post-Golgi transport modulator project, inhibition of yeast transport mutant growth (AID 636; in the data active = inhibition above about 31%); conditions: absorbance 615 nm, about 18 h, stronger effect = higher value
[8] = growth suppression of yeast trafficking mutant, preliminary HTS, modulators of trafficking downstream of Golgi apparatus project, 1536-format plate, OD 615 nm (AID 637; in the data active = inhibition above about 30%); conditions: yeast transport mutant growth, absorbance 615 nm, 18 h; stronger effect = higher value
[9] = H69AR cells + 2 uM doxorubicin, measured here: viability with 2 uM doxorubicin, stronger effect = lower value
[10] = H69AR cells, compound alone cytotoxicity

Sequence of Receptor tyrosine-protein kinase erbB-2 (Homo sapiens) (P04626 whole entry, looked up): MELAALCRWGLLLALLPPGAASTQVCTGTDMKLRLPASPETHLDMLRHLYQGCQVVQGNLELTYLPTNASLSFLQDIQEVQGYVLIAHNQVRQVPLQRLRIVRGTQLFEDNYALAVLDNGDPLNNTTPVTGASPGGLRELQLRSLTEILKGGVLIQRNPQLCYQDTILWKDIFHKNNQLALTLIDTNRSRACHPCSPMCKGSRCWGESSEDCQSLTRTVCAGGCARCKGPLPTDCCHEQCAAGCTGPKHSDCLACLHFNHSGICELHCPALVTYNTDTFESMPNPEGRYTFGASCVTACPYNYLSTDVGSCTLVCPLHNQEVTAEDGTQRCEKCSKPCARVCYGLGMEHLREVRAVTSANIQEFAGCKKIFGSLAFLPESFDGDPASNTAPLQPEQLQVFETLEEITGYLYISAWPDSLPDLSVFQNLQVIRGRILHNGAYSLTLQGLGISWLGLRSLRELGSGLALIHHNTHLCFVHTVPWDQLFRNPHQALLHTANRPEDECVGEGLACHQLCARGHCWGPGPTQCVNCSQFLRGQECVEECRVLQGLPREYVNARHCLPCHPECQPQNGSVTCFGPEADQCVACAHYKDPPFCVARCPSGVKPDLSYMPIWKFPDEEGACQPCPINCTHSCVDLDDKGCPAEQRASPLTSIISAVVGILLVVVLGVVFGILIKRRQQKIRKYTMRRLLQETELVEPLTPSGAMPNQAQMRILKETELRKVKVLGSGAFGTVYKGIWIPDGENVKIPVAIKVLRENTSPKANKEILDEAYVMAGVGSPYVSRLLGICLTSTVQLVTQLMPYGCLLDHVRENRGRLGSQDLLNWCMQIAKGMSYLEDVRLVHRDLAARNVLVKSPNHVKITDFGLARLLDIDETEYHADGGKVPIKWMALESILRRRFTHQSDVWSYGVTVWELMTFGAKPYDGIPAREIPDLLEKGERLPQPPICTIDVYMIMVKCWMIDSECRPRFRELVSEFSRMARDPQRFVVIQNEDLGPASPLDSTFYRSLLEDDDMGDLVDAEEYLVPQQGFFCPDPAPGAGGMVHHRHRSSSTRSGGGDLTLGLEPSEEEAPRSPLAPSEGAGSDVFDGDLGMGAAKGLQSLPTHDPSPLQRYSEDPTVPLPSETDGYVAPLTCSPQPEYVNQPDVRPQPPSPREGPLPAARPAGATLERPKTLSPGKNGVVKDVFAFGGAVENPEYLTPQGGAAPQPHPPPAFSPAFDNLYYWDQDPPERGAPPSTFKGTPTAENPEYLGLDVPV

Row | SMILES | viability [1] [%] | Her2 level [2] | viability [3] | viability [4] | viability [5] | differential viability (reversal) ([6]; H69AR cells + 2 uM doxorubicin) | viability [6, 9] [%] | viability [6, 10] [%] | inhibition [7] | inhibition [8]
1 | c1ccc(CNc2ncnc3ccccc23)cc1 | 86 | 87% (inactive) | 86% (inactive) | 58.2% (inactive) | 83.8% (inactive) | -13.6% (inactive) | 97.3 | 83.8 | -5% (inactive) | 3.93% (inactive)
2 | COc1ccc(C2CNC(=O)C2)cc1OC1CCCC1 (stereo not given) | 115 | 121% (inactive) | 115% (inactive) | 114% (inactive) | 109% (inactive) | 18.8% (inactive) | 90.6 | 109 | – | –
3 | CCCCN(CCCC)CCCOC(=O)c1ccc(N)cc1 | 92 | 106% (inactive) | 92% (inactive) | 111% (inactive) | 90.7% (inactive) | -8.53% (inactive) | 99.2 | 90.7 | – | –
4 | CCCC(=O)Nc1ccc(OCC(O)CNC(C)C)c(C(C)=O)c1 (stereo not given) | 100 | 121% (inactive) | 100% (inactive) | 115% (inactive) | 101% (inactive) | -0.95% (inactive) | 102 | 101 | – | –
5 | COc1ccc([C@@H]2Sc3ccccc3N(CCN(C)C)C(=O)[C@@H]2OC(C)=O)cc1 | 76 | 106% (inactive) | 76% (inactive) | 100% (inactive) | 92.1% (inactive) | -11.2% (inactive) | 103 | 92.1 | – | –
6 | O=C(Cn1nnc(-c2ccccc2)n1)Nc1ccccc1N1CCOCC1 | 99.5 | 98% (inactive) | 99.5% (inactive) | 110% (inactive) | 93.3% (inactive) | 0.8% (inactive) | 92.5 | 93.3 | -7.2% (inactive) | 0.66% (inactive)
7 | CC1Cc2ccccc2N1NC(=O)c1ccc(Cl)c(S(N)(=O)=O)c1 (stereo not given) | 93.5 | 105% (inactive) | 93.5% (inactive) | 102% (inactive) | 91.4% (inactive) | 1.41% (inactive) | 90 | 91.4 | – | –
8 | COc1ccc(C)cc1S(=O)(=O)Nc1cccnc1 | 90.5 | 84.5% (inactive) | 90.5% (inactive) | 91.2% (inactive) | 88.4% (inactive) | 1.54% (inactive) | 86.9 | 88.4 | -4.19% (inactive) | 0.16% (inactive)
9 | CCC(=O)Nc1ccc2nc(SCC(=O)N3CCCC3)sc2c1 | 97.5 | 100% (inactive) | 97.5% (inactive) | 114% (inactive) | 94.1% (inactive) | 5.62% (inactive) | 88.5 | 94.1 | 2.67% (inactive) | 38.4% (active)
10 | CC(C(=O)c1ccccc1)n1cnc2ccccc2c1=O (stereo not given) | 94.5 | 87% (inactive) | 94.5% (inactive) | 86.6% (inactive) | 89.6% (inactive) | 9.12% (inactive) | 80.5 | 89.6 | -5.73% (inactive) | 2.42% (inactive)
11 | Cc1ccc(/C=N/n2nnnc2N)o1 | 93 | 88% (inactive) | 93% (inactive) | 111% (inactive) | 95.1% (inactive) | 10.6% (inactive) | 84.5 | 95.1 | -8.38% (inactive) | -10.5% (inactive)
12 | Cc1ccc(O)c(C(CC(=O)N2CCCC2)c2ccccc2)c1 (stereo not given) | 89 | 101% (inactive) | 89% (inactive) | 92.4% (inactive) | 94.8% (inactive) | 12.3% (inactive) | 82.5 | 94.8 | -0.38% (inactive) | -6.83% (inactive)
13 | COc1ccc(/C(O)=C2/C(=O)C(=O)N(CCCN(C)C)C2c2ccc(Cl)cc2)cc1OC (stereo not given) | 101 | 97.5% (inactive) | 101% (inactive) | 103% (inactive) | 103% (inactive) | -1.86% (inactive) | 105 | 103 | 0.4% (inactive) | -3.39% (inactive)
14 | Cc1c(C(=O)O)sc2ncn(C)c(=O)c12 | 106 | 78% (inactive) | 106% (inactive) | 100% (inactive) | 103% (inactive) | 11.7% (inactive) | 91.7 | 103 | -7.76% (inactive) | -4% (inactive)
15 | Cn1c(SCC(=O)N2CCOCC2)nnc1-c1cnccn1 | 109 | 116% (inactive) | 109% (inactive) | 101% (inactive) | 109% (inactive) | 10.4% (inactive) | 98.7 | 109 | -4.34% (inactive) | -9.17% (inactive)
16 | Cc1cccc(-c2cc3nc4c(c(N5CCOCC5)n3n2)CCCC4)c1 | 93 | 70% (inactive) | 93% (inactive) | 71.7% (inactive) | 76% (inactive) | -2.37% (inactive) | 78.4 | 76 | -6.76% (inactive) | 2.95% (inactive)

Row | SMILES | viability [1] [%] | Her2 level [2] | viability [3] | viability [4] | viability [5] | differential viability (reversal) ([6]; H69AR cells + 2 uM doxorubicin) | viability [6, 9] [%] | viability [6, 10] [%] | inhibition [7] | inhibition [8]
17 | Cc1sc2ncnc(OCC(=O)N3CCN(S(=O)(=O)c4ccccc4)CC3)c2c1C | 69.5 | 84.5% (inactive) | 69.5% (inactive) | 100% (inactive) | 92.7% (inactive) | 12% (inactive) | 80.7 | 92.7 | -1.32% (inactive) | 0.95% (inactive)
18 | Cc1nnc2sc(-c3cccc(NC(=O)c4cccnc4)c3)nn12 | 87.5 | 104% (inactive) | 87.5% (inactive) | 90.2% (inactive) | 87.8% (inactive) | -8.91% (inactive) | 96.7 | 87.8 | -2.7% (inactive) | 36.7% (active)
19 | O=C(c1ccccc1)c1ccncc1 | 100 | 76.5% (inactive) | 100% (inactive) | 100% (inactive) | 92.4% (inactive) | -3.62% (inactive) | 96 | 92.4 | -6.05% (inactive) | 5.33% (inactive)
20 | C=CCn1c(C)cc(C(=O)CSc2nc3ccccc3o2)c1C | 108 | 72.5% (inactive) | 108% (inactive) | 81.2% (inactive) | 95.6% (inactive) | 10% (inactive) | 85.6 | 95.6 | -2.84% (inactive) | -3.33% (inactive)
21 | COc1ccc2c(C(F)(F)F)cc(=O)oc2c1C | 92 | 99.5% (inactive) | 92% (inactive) | 110% (inactive) | 99.8% (inactive) | 6.5% (inactive) | 93.3 | 99.8 | -4.67% (inactive) | 9.68% (inactive)
22 | CCCn1c(C)cc(C(=O)COc2ncnc3sccc23)c1C | 89 | 98.5% (inactive) | 89% (inactive) | 74.1% (inactive) | 63.8% (inactive) | -18.6% (inactive) | 82.3 | 63.8 | 1.3% (inactive) | -11.8% (inactive)
23 | CCN(CC)CCN1C(=O)C(=O)/C(=C(/O)c2c(C)[nH]c(C(=O)OC)c2C)C1c1ccccc1OC (stereo not given) | 104 | 117% (inactive) | 104% (inactive) | 84.6% (inactive) | 68.3% (inactive) | -21.3% (inactive) | 89.5 | 68.3 | -0.26% (inactive) | -4.5% (inactive)
24 | CC(C(=O)Nc1ccccc1-c1ccccc1)N1CCOCC1 (stereo not given) | 108 | 97.5% (inactive) | 108% (inactive) | 104% (inactive) | 96.1% (inactive) | -1.07% (inactive) | 97.1 | 96.1 | -10.6% (inactive) | -4.13% (inactive)
25 | CC1(C)CC(=O)c2cnc(NCc3ccco3)nc2C1 | 99 | 107% (inactive) | 99% (inactive) | 114% (inactive) | 96.2% (inactive) | 11% (inactive) | 85.2 | 96.2 | -10.4% (inactive) | -8.83% (inactive)
26 | O=c1c[n+]([O-])c2ccccc2n1OCc1c(F)cccc1F | 90.5 | 70.5% (inactive) | 90.5% (inactive) | 93.4% (inactive) | 88.2% (inactive) | 1.98% (inactive) | 86.3 | 88.2 | -3.33% (inactive) | -1.59% (inactive)
27 | CC(=O)N1CCN=C1SCc1ccc(Br)cc1 | 93 | 97.5% (inactive) | 93% (inactive) | 71.9% (inactive) | 87% (inactive) | 3.28% (inactive) | 83.7 | 87 | -1.03% (inactive) | 9% (inactive)
28 | COC(=O)c1ccccc1NC(=O)Cn1ccnc1 | 110 | 88.5% (inactive) | 110% (inactive) | 80.8% (inactive) | 97.7% (inactive) | -3.07% (inactive) | 101 | 97.7 | -2.3% (inactive) | 1.11% (inactive)
29 | COC(=O)Nc1ccc(NC(C)=O)cc1 | 96 | 116% (inactive) | 96% (inactive) | 103% (inactive) | 91% (inactive) | 8.88% (inactive) | 82.1 | 91 | 5.84% (inactive) | -8.36% (inactive)
30 | C/C(N)=C(/C#N)C(=O)COC(=O)COc1ccc(Cl)cc1 | 93 | 100% (inactive) | 93% (inactive) | 98% (inactive) | 91.9% (inactive) | -5.87% (inactive) | 97.7 | 91.9 | -7.07% (inactive) | -5.08% (inactive)
31 | c1ccc(-c2nn3c(Cn4nnc5ccccc54)nnc3s2)nc1 | 102 | 114% (inactive) | 102% (inactive) | 75.6% (inactive) | 101% (inactive) | 9.54% (inactive) | 91.5 | 101 | -2.89% (inactive) | -2.67% (inactive)

— PubChem BioAssay
